Source: ChEMBL document CHEMBL1148267, “Synthesis and biological activity of a novel squalene epoxidase inhibitor, FR194738” (Bioorg Med Chem Lett, 2004)
Blank lines part the entries; values can stand above or below the compound they belong to.

What was measured:
[1] = Partition coefficient (logP); assay type: physicochemical; settings: octanol/water
Homo sapiens = species on record: Homo sapiens; assay: In vitro inhibitory activity was evaluated against human squalence epoxidase; assay type: functional
How it was run: (§1)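 Source of enzyme: dog or rat liver microsomes, or HepG2 cell homogenate for human, solubilized in 2% Triton X-100. Each was incubated with AMO-1680, FAD, NADPH, EDTA, [³H]squalene and drug for 90 min at 37 °C. The reaction was stopped with ethanolic KOH. Non-saponifiable lipids were separated by silica TLC and 2,3-oxidosqualene radioactivity was counted to give IC50.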

Canis familiaris [2] = species on record: Canis familiaris; assay: In vitro inhibitory activity was evaluated against dog squalence epoxidase; assay type: functional, Canis lupus familiaris; how it was run: as §1
[3] = Compound was evaluated for area under the curve (0-8 h); assay type: ADME, organism-based; parameters: time < 8 hr; settings: rat, in vivo
How it was run: (§2)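 Rats dosed orally with a single 10 mg/kg dose, given as a suspension in 0.5% methylcellulose. Plasma was sampled to derive Cmax, Tmax, AUC over 0–8 h and bioavailability.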

[4] = Bioavailability in rat; assay type: ADME, organism-based; settings: in vivo; how it was run: as §2
[5] = Compound was evaluated for maximum concentration (Cmax) in suspension of 0.5% methylcellulose at a dose of 10 mg/kg in rat; assay type: ADME, organism-based; parameters: dose 10 mg/kg; settings: in vivo; how it was run: as §2
Rattus norvegicus = species on record: Rattus norvegicus; assay: In vitro inhibitory activity was evaluated against rat squalence epoxidase; assay type: functional; how it was run: as §1
[6] = Compound was evaluated for maximum time(Tmax) in suspension of 0.5% methylcellulose at a dose of 10 mg/kg in rat; assay type: ADME, organism-based; parameters: dose 10 mg/kg; settings: in vivo; how it was run: as §2
Canis familiaris [7] = assay: Compound was evaluated for change in the effect of plasma lipoprotein cholesterol level (HDL) at a dose of 10 mg/kg/day; assay type: ADME, organism-based, Canis lupus familiaris; settings: dog, in vivo
How it was run: (§3)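 Male beagle dogs (9–11 kg, n=3) dosed orally twice daily for 28 days, at 3.2, 10 or 32 mg/kg/day. On day 14, serum lipoprotein fractions were separated by ultracentrifugation. LDL and HDL cholesterol were measured enzymatically and expressed as % change. Atherogenic index was taken as the LDL/HDL ratio.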

Canis familiaris [8] = assay: Compound was evaluated for change in the effect of plasma lipoprotein cholesterol level (HDL) at a dose of 3.2 mg/kg/day; assay type: ADME, organism-based, Canis lupus familiaris; settings: dog, in vivo; how it was run: as §3
Canis familiaris [9] = assay: Compound was evaluated for change in the effect of plasma lipoprotein cholesterol level (HDL) at a dose of 32 mg/kg/day; assay type: ADME, organism-based, Canis lupus familiaris; settings: dog, in vivo; how it was run: as §3
Canis familiaris [10] = assay: Compound was evaluated for change in the effect of plasma lipoprotein cholesterol level (LDL) at a dose of 10 mg/kg/day; assay type: ADME, organism-based, Canis lupus familiaris; settings: dog, in vivo; how it was run: as §3
Canis familiaris [11] = assay: Compound was evaluated for change in the effect of plasma lipoprotein cholesterol level (LDL) at a dose of 3.2 mg/kg/day; assay type: ADME, organism-based, Canis lupus familiaris; settings: dog, in vivo; how it was run: as §3
Canis familiaris [12] = assay: Compound was evaluated for change in the effect of plasma lipoprotein cholesterol level (LDL) at a dose of 32 mg/kg/day; assay type: ADME, organism-based, Canis lupus familiaris; settings: dog, in vivo; how it was run: as §3
Canis familiaris [13] = assay: Compound was evaluated for artherogenic index in plasma lipoprotein cholesterol level (LDL cholesterol / HDL cholesterol) at a dose of 10 mg/kg/day; assay type: ADME, organism-based, Canis lupus familiaris; settings: dog, in vivo; how it was run: as §3
Canis familiaris [14] = assay: Compound was evaluated for artherogenic index in plasma lipoprotein cholesterol level (LDL cholesterol / HDL cholesterol) at a dose of 3.2 mg/kg/day; assay type: ADME, organism-based, Canis lupus familiaris; settings: dog, in vivo; how it was run: as §3
Canis familiaris [15] = assay: Compound was evaluated for artherogenic index in plasma lipoprotein cholesterol level (LDL cholesterol / HDL cholesterol) at a dose of 32 mg/kg/day; assay type: ADME, organism-based, Canis lupus familiaris; settings: dog, in vivo; how it was run: as §3
HepG2 = assay: In vitro inhibitory activity was evaluated on cholesterol biosynthesis in HepG2 cells; assay type: functional, cell-based; settings: Homo sapiens
How it was run: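 HepG2 cells were kept overnight in 10% human lipoprotein-deficient serum, then preincubated 1 h with drug. [¹⁴C]acetate was added for 2 h. Cells were lysed and saponified with ethanolic KOH. Digitonin was added to the non-saponifiable lipids, and radioactivity of the digitonin-coprecipitable sterols was counted to give IC50.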

Compound: CCN(C/C=C/C#CC(C)(C)C)Cc1cccc(OCC(C)(C)OC(=O)c2ccsc2)c1
logP ([1]; read-out: logP): 7.48
IC50 (Canis familiaris [2]; Canis lupus familiaris): 370 nM
IC50 (Homo sapiens; Homo sapiens): 23 nM

Compound: CCN(C/C=C/C#CC(C)(C)C)Cc1cccc(OCc2cc(-c3ccsc3)cs2)c1
logP ([1]; read-out: logP): 8.19
IC50 (Canis familiaris [2]; Canis lupus familiaris): 43 nM
IC50 (Homo sapiens; Homo sapiens): 7.2 nM
AUC(0-t) at 8 h [3]: 1390 ng·h/mL
bioavailability [4]: 16.5%
Cmax [5]: 329 ng/mL
IC50 (Rattus norvegicus): 36 nM
Tmax [6]: 1.67 h

Compound: CN(C/C=C/C#CC(C)(C)C)Cc1cccc(OCC(C)(C)OCc2ccsc2)c1
logP ([1]; read-out: logP): 6.78
IC50 (Canis familiaris [2]; Canis lupus familiaris): 77 nM
IC50 (Homo sapiens; Homo sapiens): 11 nM

Compound: CCCN(C/C=C/C#CC(C)(C)C)Cc1cccc(OCC(C)(C)OCc2ccsc2)c1
logP ([1]; read-out: logP): 7.83
IC50 (Canis familiaris [2]; Canis lupus familiaris): 51 nM
IC50 (Homo sapiens; Homo sapiens): 31 nM

Compound: CC(C)n1c(/C=C/[C@H](O)C[C@H](O)CC(=O)O)c(-c2ccc(F)cc2)c2ccccc21 [FLUVASTATIN]
IC50 (HepG2): 28 nM

Compound: CCC(C)(C)C(=O)O[C@H]1C[C@@H](C)C=C2C=C[C@H](C)[C@H](CC[C@@H]3C[C@@H](O)CC(=O)O3)[C@H]21 [SIMVASTATIN]
IC50 (HepG2): 40 nM

Continued, values first:

logP ([1]; read-out: logP): 8.45
IC50 (Homo sapiens; Homo sapiens): 160 nM
Compound: C=CCC(CC=C)(COc1cccc(CN(CC)C/C=C/C#CC(C)(C)C)c1)OCc1ccsc1

logP ([1]; read-out: logP): 6.6
IC50 (Canis familiaris [2]; Canis lupus familiaris): 230 nM
IC50 (Homo sapiens; Homo sapiens): 25 nM
Compound: CCN(C/C=C/C#CC(C)(C)C)Cc1cccc(OCCOCc2ccsc2)c1

logP ([1]; read-out: logP): 8.36
IC50 (Homo sapiens; Homo sapiens): 120 nM
Compound: CCN(C/C=C/C#CC(C)(C)C)Cc1cccc(OCC(CC)(CC)OCc2ccsc2)c1

logP ([1]; read-out: logP): 7.3
IC50 (Canis familiaris [2]): 34 nM
IC50 (Homo sapiens; Homo sapiens): 5.4 nM
Compound: CCN(C/C=C/C#CC(C)(C)C)Cc1cccc(OCC(C)(C)OCc2ccsc2)c1

logP [1]: 7.3
HDL (Canis familiaris [7]): -14%
HDL (Canis familiaris [8]): 0%
HDL (Canis familiaris [9]): -27%
LDL (Canis familiaris [10]): -47%
LDL (Canis familiaris [11]): -2%
LDL (Canis familiaris [12]): -61%
IC50 (Canis familiaris [2]): 14 nM
Activity (Canis familiaris [13]): -38%
Activity (Canis familiaris [14]): -2%
Activity (Canis familiaris [15]): -47%
IC50 (Homo sapiens): 9.8 nM
AUC(0-t) at 8 h [3]: 1870 ng·h/mL
bioavailability [4]: 32.9%
Cmax [5]: 486 ng/mL
IC50 (Rattus norvegicus): 25 nM
Tmax [6]: 1.17 h
Compound: CCN(C/C=C/C#CC(C)(C)C)Cc1cccc(OCC(C)(C)OCc2ccsc2)c1.Cl
